In ChEMBL document CHEMBL1250465, “A new metabotropic glutamate receptor agonist with in vivo anti-allodynic activity” (Bioorg Med Chem, 2010):
Active and inactive are the calls of the source.

Assays:
[1] = test system: Rattus norvegicus; experiment: Antiallodynic activity against von Frey hair mechanically stimulated neuropathic pain in Sprague-Dawley rat assessed as increase of response threshold at 500 nmol dosed intrathecally after 3 hrs relative to control; assay type: functional
In short: (§1)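 Male Sprague-Dawley rats with chronic constriction injury of the left sciatic nerve, dosed 16 days after surgery. Intrathecal dosing under isoflurane, with vehicle as control. Blinded von Frey testing of both hind paws before dosing and at 1, 3 and 24 h. 50% withdrawal threshold in g from a Gaussian integral psychometric fit by maximum likelihood; n = 6.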

[2] = biological target: Glutamate NMDA receptor; experiment: Displacement of [3H]CGP39653 from NMDA receptor in Sprague-Dawley rat brain synaptic membranes after 60 mins; assay type: cell membranes, Membrane
In short: (§2)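 Adult male Sprague-Dawley rat cortex synaptic membranes, washed four times in ice-cold pH 7.4 buffer at about 0.4–0.5 mg protein/mL. AMPA: 5 nM [3H]AMPA in 30 mM Tris-HCl/2.5 mM CaCl2 with 100 mM KSCN. Kainate: 5 nM [3H]KAIN in 50 mM Tris-HCl. NMDA: 2 nM [3H]CGP39653 in 50 mM Tris-HCl/2.5 mM CaCl2. Nonspecific binding set with 1 mM (S)-Glu.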

[3] = test system: Rattus norvegicus; experiment: Antiallodynic activity against von Frey hair mechanically stimulated neuropathic pain in Sprague-Dawley rat assessed as increase of response threshold at 50 nmol dosed intrathecally after 24 hrs relative to control; assay type: functional; settings: in the assay text read “after 3 hrs” for “after 24 hrs”; in short: as §1
[4] = test system: Rattus norvegicus; experiment: Antiallodynic activity against von Frey hair mechanically stimulated neuropathic pain in Sprague-Dawley rat assessed as increase of response threshold at 250 nmol dosed intrathecally after 24 hrs relative to control; assay type: functional; settings: in the assay text read “after 3 hrs” for “after 24 hrs”; in short: as §1
[5] = test system: Rattus norvegicus; experiment: Antiallodynic activity against von Frey hair mechanically stimulated neuropathic pain in Sprague-Dawley rat assessed as increase of response threshold at 500 nmol dosed intrathecally after 1 hr; assay type: functional, organism-based; in short: as §1
[6] = Displacement of [3H]AMPA from AMPA receptor in Sprague-Dawley rat brain synaptic membranes after 30 mins; assay type: cell membranes, Membrane; in short: as §2
[7] = biological target: Metabotropic glutamate receptor 4 (Homo sapiens, UniProt Q14833); experiment: Agonist activity at mGlu4 receptor expressed in CHO cells assessed as inhibition of forskolin-induced increase of cAMP level; assay type: functional, cell-based
Sequence of Metabotropic glutamate receptor 4 (Q14833 whole entry): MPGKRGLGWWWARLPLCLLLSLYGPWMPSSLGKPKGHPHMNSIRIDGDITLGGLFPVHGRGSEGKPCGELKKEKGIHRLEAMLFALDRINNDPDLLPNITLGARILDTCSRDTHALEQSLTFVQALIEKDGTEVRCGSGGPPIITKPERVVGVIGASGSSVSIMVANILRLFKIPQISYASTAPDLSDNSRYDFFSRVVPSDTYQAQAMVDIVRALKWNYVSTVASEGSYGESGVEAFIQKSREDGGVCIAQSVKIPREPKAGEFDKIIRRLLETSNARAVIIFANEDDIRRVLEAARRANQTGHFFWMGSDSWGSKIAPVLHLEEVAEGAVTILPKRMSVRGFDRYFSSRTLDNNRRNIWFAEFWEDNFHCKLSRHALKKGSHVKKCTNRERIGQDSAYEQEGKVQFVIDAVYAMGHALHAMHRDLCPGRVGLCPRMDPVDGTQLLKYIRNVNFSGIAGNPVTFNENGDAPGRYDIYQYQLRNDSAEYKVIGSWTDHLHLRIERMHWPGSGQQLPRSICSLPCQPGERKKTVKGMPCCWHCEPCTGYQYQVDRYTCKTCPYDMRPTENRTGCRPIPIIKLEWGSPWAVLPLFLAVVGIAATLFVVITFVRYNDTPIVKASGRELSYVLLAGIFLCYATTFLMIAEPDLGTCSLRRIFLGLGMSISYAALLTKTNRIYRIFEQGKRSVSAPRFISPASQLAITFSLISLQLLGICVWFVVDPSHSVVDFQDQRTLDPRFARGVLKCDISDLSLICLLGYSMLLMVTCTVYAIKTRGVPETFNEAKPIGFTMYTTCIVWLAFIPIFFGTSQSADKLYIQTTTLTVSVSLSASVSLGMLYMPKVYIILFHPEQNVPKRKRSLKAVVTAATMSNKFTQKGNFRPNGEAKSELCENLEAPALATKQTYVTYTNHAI
In short: (§3)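 CHO cells grown in DMEM GlutaMAX-I, 10% dialyzed FBS, 2.5 g/L L-proline, seeded 26,000/well 24 h before. After a 20 min, 37 °C preincubation in DPBS with 1 mM CaCl2, 1 mM MgCl2, 1 mM IBMX, compound plus 25 µM forskolin was given for 10 min at 37 °C. Stopped with ice-cold sodium acetate pH 6.2, 0.1% Triton X-100, 0.1 mM IBMX; cAMP by radioimmunoassay.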

[8] = biological target: Metabotropic glutamate receptor 1 (Homo sapiens, UniProt Q13255); experiment: Agonist activity at mGlu1 receptor expressed in CHO cells assessed as myo-[2-3H]Inositol turnover by scintillation counting; assay type: functional, cell-based
Sequence of Metabotropic glutamate receptor 1 (Q13255 whole entry): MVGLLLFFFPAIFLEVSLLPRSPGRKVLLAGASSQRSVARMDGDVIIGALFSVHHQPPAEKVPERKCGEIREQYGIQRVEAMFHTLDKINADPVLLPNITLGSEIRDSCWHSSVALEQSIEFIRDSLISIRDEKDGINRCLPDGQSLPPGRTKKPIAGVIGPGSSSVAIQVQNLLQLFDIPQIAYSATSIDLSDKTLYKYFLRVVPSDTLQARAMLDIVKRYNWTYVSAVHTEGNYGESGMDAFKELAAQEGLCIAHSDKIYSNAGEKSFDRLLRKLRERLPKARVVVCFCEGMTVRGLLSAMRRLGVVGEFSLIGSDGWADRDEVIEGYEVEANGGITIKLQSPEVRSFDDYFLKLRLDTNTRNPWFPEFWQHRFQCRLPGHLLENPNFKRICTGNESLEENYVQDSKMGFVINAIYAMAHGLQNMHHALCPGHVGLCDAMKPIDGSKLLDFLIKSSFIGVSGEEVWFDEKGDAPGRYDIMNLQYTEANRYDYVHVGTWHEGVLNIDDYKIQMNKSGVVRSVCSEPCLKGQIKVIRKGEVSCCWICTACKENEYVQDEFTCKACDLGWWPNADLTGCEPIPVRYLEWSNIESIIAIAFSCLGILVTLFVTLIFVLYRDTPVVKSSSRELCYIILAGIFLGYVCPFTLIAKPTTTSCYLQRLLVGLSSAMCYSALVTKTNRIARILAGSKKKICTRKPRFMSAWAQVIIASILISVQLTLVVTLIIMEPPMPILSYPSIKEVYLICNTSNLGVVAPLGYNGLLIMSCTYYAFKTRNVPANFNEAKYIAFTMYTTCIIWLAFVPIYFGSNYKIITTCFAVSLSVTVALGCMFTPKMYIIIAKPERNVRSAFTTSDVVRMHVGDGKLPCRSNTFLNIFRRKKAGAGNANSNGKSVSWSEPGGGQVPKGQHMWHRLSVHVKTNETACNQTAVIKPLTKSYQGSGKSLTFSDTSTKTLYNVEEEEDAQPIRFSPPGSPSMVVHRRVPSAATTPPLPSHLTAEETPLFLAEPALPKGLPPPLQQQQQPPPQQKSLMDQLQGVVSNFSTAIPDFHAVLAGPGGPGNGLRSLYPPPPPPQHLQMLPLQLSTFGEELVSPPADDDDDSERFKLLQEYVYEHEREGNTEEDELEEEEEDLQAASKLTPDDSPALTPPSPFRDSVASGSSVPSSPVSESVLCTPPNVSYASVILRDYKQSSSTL
In short: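 CHO cells stably expressing receptor, washed with DPBS, preincubated 30 min at 37 °C in HBSS with 20 mM HEPES, 1 mM CaCl2, 1 mM MgCl2, 0.85 mg/mL LiCl, pH 7.4; compound added for 30 min at 37 °C. Stopped with ice-cold 10 mM formic acid, 30 min at 4 °C. [3H]IP measured with yttrium silicate SPA beads; counts per minute read.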

[9] = test system: Rattus norvegicus; experiment: Antiallodynic activity against von Frey hair mechanically stimulated neuropathic pain in Sprague-Dawley rat assessed as increase of response threshold at 500 nmol dosed intrathecally after 24 hrs; assay type: functional, organism-based; in short: as §1
[10] = biological target: T1, Metabotropic glutamate receptor 2 (Homo sapiens, UniProt Q14416); experiment: Agonist activity at mGlu2 receptor expressed in CHO cells assessed as inhibition of forskolin-induced increase of cAMP level; assay type: functional, cell-based; in short: as §3
T1 sequence (Q14416 whole entry): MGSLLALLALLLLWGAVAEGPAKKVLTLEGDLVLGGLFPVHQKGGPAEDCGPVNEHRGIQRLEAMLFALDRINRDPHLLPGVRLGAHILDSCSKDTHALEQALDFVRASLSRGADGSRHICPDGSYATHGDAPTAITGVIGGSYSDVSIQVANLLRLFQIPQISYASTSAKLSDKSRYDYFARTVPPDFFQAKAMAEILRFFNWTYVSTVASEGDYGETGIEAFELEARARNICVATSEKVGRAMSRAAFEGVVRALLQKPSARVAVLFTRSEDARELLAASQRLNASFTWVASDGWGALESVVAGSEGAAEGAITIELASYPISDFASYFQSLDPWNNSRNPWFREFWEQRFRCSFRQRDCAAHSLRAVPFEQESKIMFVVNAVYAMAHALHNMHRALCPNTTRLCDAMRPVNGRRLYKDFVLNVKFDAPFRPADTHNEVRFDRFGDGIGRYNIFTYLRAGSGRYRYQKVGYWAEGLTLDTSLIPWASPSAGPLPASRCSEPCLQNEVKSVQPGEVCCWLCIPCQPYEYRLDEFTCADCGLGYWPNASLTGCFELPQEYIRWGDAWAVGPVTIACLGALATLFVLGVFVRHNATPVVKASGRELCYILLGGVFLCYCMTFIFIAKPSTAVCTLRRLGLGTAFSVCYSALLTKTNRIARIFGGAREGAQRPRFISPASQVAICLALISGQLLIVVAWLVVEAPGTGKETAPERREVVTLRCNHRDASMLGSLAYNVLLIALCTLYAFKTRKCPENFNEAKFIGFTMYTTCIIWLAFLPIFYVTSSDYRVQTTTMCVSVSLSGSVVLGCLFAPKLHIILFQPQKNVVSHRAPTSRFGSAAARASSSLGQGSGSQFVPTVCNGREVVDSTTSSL

[11] = Displacement of [3H]KAIN from kainate receptor in Sprague-Dawley rat brain synaptic membranes after 60 mins; assay type: cell membranes, Membrane; in short: as §2
[12] = test system: Rattus norvegicus; experiment: Antiallodynic activity against von Frey hair mechanically stimulated neuropathic pain in intrathecally dosed Sprague-Dawley rat assessed as increase of response threshold after 3 hrs; assay type: functional, organism-based; in short: as §1
[13] = biological target: T1, Metabotropic glutamate receptor 2; experiment: Antagonist activity at mGlu2 receptor expressed in CHO cells assessed as increase of cAMP level; assay type: functional, cell-based

| IC50 [2] | IC50 [6] | EC50 [7] | EC50 [8] | EC50 [10] | IC50 [11] | IC50 [13] | SMILES | Activity [1] | Activity [3] | Activity [4] | Activity [5] | Activity [9] | Activity [12] |
| --- | --- | --- | --- | --- | --- | --- | --- | --- | --- | --- | --- | --- | --- |
| > 100 µM | > 100 µM | > 100 µM | > 100 µM | 0.05 µM | > 100 µM |  | N[C@H](C(=O)O)[C@@H]1[C@@H](C(=O)O)[C@@H]1C1CC1 (racemic) | 10 g | 5 g | 7.5 g | Active | inactive | Dose-dependent effect |
| > 100 µM | > 100 µM | > 100 µM | > 100 µM |  | > 100 µM | 62 µM | N[C@H](C(=O)O)[C@@H]1[C@@H](C(=O)O)[C@@H]1C1CCCCC1 (racemic) |  |  |  |  |  |  |
|  |  | > 100 µM | > 100 µM | 0.01 µM |  |  | C[C@H]1[C@H](C(=O)O)[C@H]1[C@H](N)C(=O)O (racemic) |  |  |  |  |  |  |
